ChEMBL document CHEMBL1944523, “Benzimidazolones: a new class of selective peroxisome proliferator-activated receptor γ (PPARγ) modulators” (J Med Chem, 2011)
Calls of active or inactive are those of the source. The calls are words filed in the database; no cut-off is given here.

Tests used:
[1] = biological target: T1, Peroxisome proliferator-activated receptor gamma (Homo sapiens) (UniProt P37231); test: Binding affinity to human wild type PPARgamma LBD expressed in COS1 cells co-expressing GAL4 by scintillation proximity assay; assay type: cell-based; conditions: COS-1
T1 sequence (whole entry): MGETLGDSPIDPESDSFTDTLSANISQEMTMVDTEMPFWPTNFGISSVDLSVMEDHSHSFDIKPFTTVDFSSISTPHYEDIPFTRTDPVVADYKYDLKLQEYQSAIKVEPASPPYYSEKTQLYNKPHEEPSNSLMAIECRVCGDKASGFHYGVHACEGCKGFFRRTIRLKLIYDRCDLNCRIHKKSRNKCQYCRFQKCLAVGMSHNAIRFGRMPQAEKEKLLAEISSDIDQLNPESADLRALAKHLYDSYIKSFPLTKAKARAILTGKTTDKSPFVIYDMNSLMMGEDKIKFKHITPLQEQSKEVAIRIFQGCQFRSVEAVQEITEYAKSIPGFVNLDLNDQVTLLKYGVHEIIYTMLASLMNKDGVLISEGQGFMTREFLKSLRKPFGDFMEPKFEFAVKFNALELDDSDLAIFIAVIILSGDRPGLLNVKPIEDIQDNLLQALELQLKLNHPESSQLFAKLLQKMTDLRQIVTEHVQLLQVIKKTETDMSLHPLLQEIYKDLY

[2] = biological target: T1, Peroxisome proliferator-activated receptor gamma (Homo sapiens); test: Agonist activity at human PPARgamma expressed in COS-1 cells co-expressing with Gal4 by transactivation assay relative to rosiglitazone; assay type: functional, cell-based
Summary of the method: (§1)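 GAL4-PPAR chimeric receptor transactivation in transiently co-transfected COS-1 cells with a GAL4-responsive reporter; potency as EC50 and maximum activation expressed relative to rosiglitazone; triplicate, mean reported.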

COS-1 = test: Binding affinity to human PPARgamma LBD Y473A mutant expressed in COS1 cells co-expressing GAL4 by scintillation proximity assay; assay type: cell-based
Mus musculus [3] = test: Antidiabetic activity in db/db C57BLKS/J-m +/+ Leprdb mouse assessed as reduction of glucose level at 10 mg/kg, po qd for 10 days measured on 11 relative to control; assay type: functional; design: scale not given: the % may be the effect or the level left
Summary of the method: (§2)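 Male db/db (C57BLKS/J-m +/+Leprdb) mice, 12−13 weeks old, seven per group, chow and water freely available; once-daily oral gavage in 0.25% methylcellulose vehicle for 11 days. Tail blood drawn just before next dose on days 0, 4, 7 and 11 for plasma glucose. Value is percent correction versus vehicle control; mean of n = 7; rosiglitazone 10 mpk positive control.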

[4] = AUC in db/db C57BLKS/J-m +/+ Leprdb mouse at 10 mg/kg, po qd for 10 days measured on day 11; assay type: ADME, organism-based; design: dose 10 mg/kg, route oral; conditions: plasma
Summary of the method: (§3)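 Male db/db (C57BLKS/J-m +/+Leprdb) mice aged 12−13 weeks, seven per group, gavaged once daily with compound in 0.25% methylcellulose vehicle. Total compound exposure measured at study end: plasma acidified with 0.5 M formate buffer pH 3.0, protein precipitated with acetonitrile, quantified by LC−MS−MS against calibration curves in control plasma.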

Rattus norvegicus [5] = test: Antidiabetic activity in obese insulin resistant Zucker fa/fa rat assessed as decrease in insulin level in plasma administered qd for 7 days
Rattus norvegicus [6] = test: Antidiabetic activity in obese insulin resistant Zucker fa/fa rat assessed as decrease in free fatty acids level in plasma at 1 to 100 mg/kg qd for 7 days; assay type: functional, organism-based
Summary of the method: (§4)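 Obese insulin-resistant Zucker fa/fa rats (n = 8) dosed daily for 7 days with vehicle or compound. Tail-nick blood taken 1 day before dosing and 1 day after the seventh dose; plasma insulin by rat insulin RIA, free fatty acids and triglyceride by enzymatic kits per manufacturer instructions.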

Rattus norvegicus [7] = test: Antidiabetic activity in obese insulin resistant Zucker fa/fa rat assessed as decrease in insulin level in plasma at 1 to 100 mg/kg qd for 7 days; assay type: functional, organism-based; summary of the method: as §4
Mus musculus [8] = test: Toxicity in po dosed db/db C57BLKS/J-m +/+ Leprdb mouse assessed as increase in water content of epididymal fat pad administered qd for 10 days measured on day 11 by vaccum drying method; assay type: organism-based; conditions: in vivo, 240 h
Summary of the method: (§5)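 Male db/db mice, seven per group, gavaged daily in 0.25% methylcellulose; after day 11 dosing epididymal fat pads excised, weighed, vacuum centrifugal-dried over 24 h, reweighed to give water content; mean of seven determinations.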

Rattus norvegicus [9] = test: Antidiabetic activity in obese insulin resistant Zucker fa/fa rat assessed as decrease in triglyceride level in plasma at 1 to 100 mg/kg qd for 7 days; assay type: functional, organism-based; summary of the method: as §4
Rattus norvegicus [10] = test: Dose normalized AUC in rat at 2 mg/kg, po by LC-MS/MS analysis; assay type: ADME, organism-based; design: dose 2 mg/kg, route oral; conditions: in vivo
Summary of the method: (§6)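 Rat pharmacokinetics: 2 mpk oral in 5% methylcellulose, 0.5 mpk iv in ethanol/PEG400/water (1/4/5). Blood sampled at set intervals; plasma acidified with 0.5 M formate buffer pH 3.0, acetonitrile-precipitated, quantified by LC−MS−MS against spiked control-plasma calibration curves.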

[11] = biological target: T2, Peroxisome proliferator-activated receptor gamma (Homo sapiens, UniProt P37231); test: Agonist activity at human PPARgamma expressed in COS-1 cells co-expressing with Gal4 by transactivation assay; assay type: functional, cell-based; summary of the method: as §1
T2 sequence (P37231 whole entry): T1 sequence (whole entry)

Mus musculus [12] = test: Toxicity in db/db C57BLKS/J-m +/+ Leprdb mouse assessed as increase in water content of epididymal fat pad at 10 to 50 mg/kg, po qd for 10 days measured on day 11 by vaccum drying method; assay type: organism-based; design: dose 10-50 mg/kg, route oral; conditions: in vivo, 240 h; summary of the method: as §5
[13] = Oral bioavailability in rat at 2 mg/kg by LC-MS/MS analysis; assay type: ADME, organism-based; conditions: in vivo; summary of the method: as §6
[14] = biological target: T3, Peroxisome proliferator-activated receptor alpha (Homo sapiens, UniProt Q07869); test: Binding affinity to human PPARalpha expressed in COS-1 by scintillation proximity assay
T3 sequence (Q07869 whole entry): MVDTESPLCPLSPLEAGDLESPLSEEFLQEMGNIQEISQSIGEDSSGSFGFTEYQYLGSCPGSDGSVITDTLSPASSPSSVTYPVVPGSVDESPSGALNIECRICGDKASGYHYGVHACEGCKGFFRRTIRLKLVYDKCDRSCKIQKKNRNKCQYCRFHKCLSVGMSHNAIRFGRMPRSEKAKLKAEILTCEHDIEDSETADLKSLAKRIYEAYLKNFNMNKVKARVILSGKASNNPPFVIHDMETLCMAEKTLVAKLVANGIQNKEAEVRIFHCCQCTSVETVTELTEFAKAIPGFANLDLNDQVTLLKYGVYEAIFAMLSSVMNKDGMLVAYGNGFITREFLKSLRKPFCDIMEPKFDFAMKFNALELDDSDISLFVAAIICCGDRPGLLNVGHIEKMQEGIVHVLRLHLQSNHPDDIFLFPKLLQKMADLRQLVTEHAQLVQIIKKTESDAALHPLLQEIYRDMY
Summary of the method: (§7)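 Scintillation proximity binding assay on PPAR receptors giving IC50; mean of three determinations.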

[15] = biological target: T4, Peroxisome proliferator-activated receptor delta (Homo sapiens, UniProt Q03181); test: Binding affinity to PPARdelta by scintillation proximity assay; summary of the method: as §7
T4 sequence (Q03181 whole entry): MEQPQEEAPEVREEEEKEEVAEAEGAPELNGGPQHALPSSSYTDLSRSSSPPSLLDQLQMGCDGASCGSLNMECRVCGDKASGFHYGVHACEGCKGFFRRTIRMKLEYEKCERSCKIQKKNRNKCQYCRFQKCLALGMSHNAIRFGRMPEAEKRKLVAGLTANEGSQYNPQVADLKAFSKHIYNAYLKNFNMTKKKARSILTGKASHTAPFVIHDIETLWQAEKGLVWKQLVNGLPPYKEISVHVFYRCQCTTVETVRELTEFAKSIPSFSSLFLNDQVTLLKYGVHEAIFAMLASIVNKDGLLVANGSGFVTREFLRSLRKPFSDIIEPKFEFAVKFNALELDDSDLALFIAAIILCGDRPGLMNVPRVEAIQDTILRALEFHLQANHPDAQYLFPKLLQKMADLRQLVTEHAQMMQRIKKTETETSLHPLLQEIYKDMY

Rattus norvegicus [16] = test: Plasma clearance in rat at 0.5 mg/kg, iv and 2 mg/kg, po by LC-MS/MS analysis; assay type: ADME, organism-based; conditions: in vivo; summary of the method: as §6
[17] = Drug uptake in db/db C57BLKS/J-m +/+ Leprdb mouse at 10 mg/kg, po qd for 10 days measured in day 11 by LC-MS/MS analysis; assay type: ADME, organism-based; design: dose 10 mg/kg, route oral; conditions: in vivo; summary of the method: as §3
[18] = biological target: T2, Peroxisome proliferator-activated receptor gamma; test: Binding affinity to human PPARgamma by scintillation proximity assay; summary of the method: as §7
[19] = Half life in rat at 0.5 mg/kg, iv and 2 mg/kg, po by LC-MS/MS analysis; assay type: ADME, organism-based; conditions: in vivo; summary of the method: as §6
[20] = biological target: T2, Peroxisome proliferator-activated receptor gamma; test: Partial agonist activity at human PPARgamma LBD assessed as activation of PGC1 by HTRF assay; assay type: functional
Mus musculus [21] = test: Antidiabetic activity in db/db C57BLKS/J-m +/+ Leprdb mouse assessed as reduction of glucose level at 20 mg/kg, po qd for 10 days measured on 11 relative to control; assay type: functional; design: scale not given: the % may be the effect or the level left; summary of the method: as §2
[22] = biological target: T2, Peroxisome proliferator-activated receptor gamma; test: Partial agonist activity at human PPARgamma LBD assessed as activation of CBP1-453 by HTRF assay; assay type: functional
[23] = biological target: T2, Peroxisome proliferator-activated receptor gamma; test: Partial agonist activity at human PPARgamma LBD assessed as activation of Src-1 by HTRF assay; assay type: functional
[24] = biological target: T2, Peroxisome proliferator-activated receptor gamma; test: Partial agonist activity at human PPARgamma LBD assessed as activation of PBP by HTRF assay; assay type: functional
Mus musculus [25] = test: Antidiabetic activity in db/db C57BLKS/J-m +/+ Leprdb mouse assessed as reduction of glucose level at 30 mg/kg, po qd for 10 days measured on 11 relative to control; assay type: functional; design: scale not given: the % may be the effect or the level left; summary of the method: as §2

SMILES	Emax [2] [%]	AUC/dose (Rattus norvegicus [10]) [µM·kg·h/mg]	EC50 [11] [nM]	bioavailability [13] [%]	IC50 [14] [nM]	IC50 [15] [nM]	clearance (Rattus norvegicus [16]) [mL/min/kg]	AUC at 240 h [17] [µM·h]	IC50 [18] [nM]	half-life [19] [h]	EC50 [20] [nM]	EC50 [22] [nM]	EC50 [23] [nM]	EC50 [24] [nM]	further results
C[C@]1(c2cccc(Cn3c(=O)n(-c4noc5cc(Cl)ccc45)c4ccccc43)c2)OC(=O)NC1=O	101														Activity [1]: Active; Activity (COS-1): Active; Activity (Mus musculus [3]): 84%
CN(CCOc1ccc(CC2SC(=O)NC2=O)cc1)c1ccccn1 (stereo unspecified) [ROSIGLITAZONE]															AUC at 240 h [4]: 220 µM·h; ED50 (Rattus norvegicus [5]): 312 µM·h; Activity [1]: Active; Activity (COS-1): inactive; Activity (Rattus norvegicus [6]): Active; Activity (Rattus norvegicus [7]): Active; Activity (Mus musculus [8]): Dose-dependent effect; Activity (Rattus norvegicus [9]): Active; Activity (Mus musculus [3]): 60%
C[C@]1(c2cccc(Cn3c(=O)n(-c4noc5cc(Cl)ccc45)c4ccccc43)c2)OC(O)=NC1=O		1.9	102	117	> 50000	> 50000	26.5	1160	49.1	3					Activity (Mus musculus [12]): Non-toxic
COc1ccc2c(-n3c(=O)n(Cc4cc([C@@]5(C)OC(=O)NC5=O)ccc4Cl)c4ccccc43)noc2c1	26	0.8	9.1	49	> 50000	> 50000	29.7	104	9.9	3.8	2	> 50000	> 50000	1820	Activity (Mus musculus [21]): 29%
COc1ccc2c(-n3c(=O)n(Cc4ccc(Cl)c(O[C@H](C)C(=O)O)c4)c4ccccc43)noc2c1	31	1.5	28.1	48	> 50000	> 50000	11.4	576	6.9	5	2	> 50000	> 50000	3	Activity (Mus musculus [25]): 39%
C[C@@H](Oc1cc(Cn2c(=O)n(-c3noc4cc(Cl)ccc34)c3ccc(C(F)(F)F)cc32)ccc1Cl)C(=O)O	32		200		> 50000	> 50000			68		3240	> 50000	> 50000	> 50000	
COc1ccc2c(-n3c(=O)n(Cc4cc(O[C@H](C)C(=O)O)ccc4Cl)c4ccccc43)noc2c1	50	5	51.1	97	> 50000	> 50000	7.3		13.7	6.9	8	11	> 50000	11	Activity (Mus musculus [25]): 30%
